For one series, the target named is Cholinesterase (Equus caballus, UniProt P81908). Briefly: Inhibition of equine serum BChE using butyrylthiocholine as substrate by Ellman's method. The gist of the method:
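Equine serum BChE (0.2 U/mL final) with 40 μM butyrylthiocholine and 100 μM DTNB, modified Ellman spectrophotometry; compounds from DMSO diluted in water, five inhibitor concentrations; IC50 from regression of v0/vi versus inhibitor concentration; triplicate.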
In general terms: Ellman's reagent forms a yellow product with free thiols.

The subject of series [1] is SH-SY5Y. The series can be described thus: Neuroprotective activity against MPP+ induced cell death in human SH-SY5Y cells assessed as decrease in PARP1 cleavage at 1 to 10 uM incubated for 24 hrs by immunoblotting analysis. Particulars: dose 1-10 µM. In kind it is functional, cell-based. (In general: Immunoblotting shows a protein as a band on a membrane.)
Series [2] deals with SH-SY5Y. Briefly: Neuroprotective activity against ATRA-differentiated and MPP+ induced cell death in human SH-SY5Y cells assessed as cell death at 1 uM by LDH release assay (reference value: 100%). In kind it is functional. The gist of the method: (§1)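 ATRA-differentiated SH-SY5Y co-treated with 5 mM MPP+ and compound; cell death by commercial LDH release kit; MPP+ value set to 100 %; triplicates on at least three independent days.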

In series [3] the target is Mitogen-activated protein kinase; ERK1/ERK2 (Homo sapiens) (UniProt P27361+P28482). Briefly: Inhibition of MPP+ induced ERK1/2 phosphorylation in human SH-SY5Y cells at 1 to 10 uM incubated for 24 hrs by Western blotting analysis. In kind it is cell-based. Particulars: dose 1-10 µM. The gist of the method: (§2)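 ATRA-differentiated neuron-like SH-SY5Y co-treated with 5 mM MPP+ and compound for 24 h, lysed in RIPA buffer, SDS-PAGE, transfer to nitrocellulose, immunoblot for p-Akt (Ser473) and ERK1/2; HSP90 and β-actin loading controls; ECL chemiluminescence imaged by CCD camera.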

In series [4] the test system is SH-SY5Y. Briefly: Neuroprotective activity against ATRA-differentiated and MPP+ induced cell death in human SH-SY5Y cells assessed as cell death at 10 uM by LDH release assay (reference value: 100%). In kind it is functional. Put shortly:
as §1

Series [5] concerns SH-SY5Y. The series can be described thus: Inhibition of MPP+ induced mitochondrial depolarization in human SH-SY5Y cells at 10 uM incubated for 2 hrs by JC10 staining based confocal laser scanning microscopy. The series is classed as functional. Put shortly:
(§3)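 ATRA-differentiated SH-SY5Y co-treated with 5 mM MPP+ and compound for 2 h; mitochondrial membrane potential by JC10 ratiometric red/green signal (plate) and confocal imaging of JC10-stained cells (50 000 cells/well slides); DMSO control set to 100 %; triplicates on three independent days.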

For series [6], the system named is SH-SY5Y. The series can be described thus: Inhibition of MPP+ induced superoxide radical production in ATRA-differentiated human SH-SY5Y cells at 10 uM incubated for 24 hrs by MitoSOX staining based confocal laser scanning microscopy. The series is classed as functional, cell-based. Put shortly: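 50 000 cells seeded on chamber slides, ATRA-differentiated, co-treated with 5 mM MPP+ and compound for 24 h, then stained with MitoSOX and imaged by confocal laser-scanning microscopy (63× objective).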

Series [7] deals with SH-SY5Y. Briefly: Inhibition of MPP+ induced mitochondrial superoxide radical production in human SH-SY5Y cells at 10 uM incubated for 24 hrs by MitoSOX staining based microplate reader assay (reference value: 100%). The series is classed as functional. The gist of the method: (§4)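 Neuron-like SH-SY5Y (20 000 cells/well) co-treated with 5 mM MPP+ and compound for 24 h; plates centrifuged, medium replaced by 5 μM MitoSOX in HBSS, 30 min at 37 °C, fluorescence 500/580 nm; MPP+ signal set to 100 %; triplicates on at least four independent days.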

The subject of series [8] is SH-SY5Y. Briefly: Neuroprotective activity against MPP+ induced cell death in human SH-SY5Y cells assessed as cell death at 10 uM incubated for 24 hrs by Cas-3, 7 staining based assay. The series is classed as functional. The gist of the method:
(§5)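 Caspase-3/7 activation with Ac-DEVD-AFC substrate after 24 h co-treatment of neuron-like SH-SY5Y with compound and 5 mM MPP+; MPP+ signal set to 100 %; triplicates on at least three independent days.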

Series [9] concerns SH-SY5Y. Briefly: Cytotoxicity against human SH-SY5Y cells assessed as cell death at 10 uM incubated for 72 hrs by propidium iodide staining based fluorescence assay. In kind it is toxicity. The gist of the method: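 SH-SY5Y differentiated to neuron-like phenotype with 10 μM all-trans retinoic acid for 48 h, 20 000 cells/well. Compounds from DMSO stocks (DMSO ≤0.5 %) added, then 72 h exposure. Control wells lysed with 1 % Triton X-100 for 1 min, then all wells stained with propidium iodide for fluorescence read-out. Dead-cell proportion expressed relative to Triton X-100-treated control.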

Series [10] concerns SH-SY5Y. The series can be described thus: Neuroprotective activity against MPP+ induced cell death in human SH-SY5Y cells assessed as cell death at 1 uM by YOPRO-1 staining based assay. In kind it is functional. Put shortly: (§6)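 Neuron-like SH-SY5Y co-treated with compound and 5 mM MPP+ for 24 h; centrifuged at 500 × g, medium replaced by 1 μM YO-PRO1 in PBS for 15 min at room temperature; fluorescence 488/530 nm; MPP+ signal set to 100 %; triplicates on at least three independent days.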

The subject of series [11] is SH-SY5Y. The series can be described thus: Neuroprotective activity against MPP+ induced cell death in human SH-SY5Y cells at 1 to 10 uM in presence of AM630. The series is classed as functional, cell-based. Particulars: dose 1-10 µM. Put shortly:
(§7)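 Neuron-like SH-SY5Y co-treated for 24 h with 5 mM MPP+, compound and CB2 inverse agonist AM630 or antagonist SR144528 at 0.1, 1 or 10 μM; CB2 ligands also tested alone and with MPP+; cell death read-out; triplicates on three independent days.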

The nature of series [12]: Selectivity index, ratio of IC50 for electric eel AChE to IC50 for equine serum BChE. The gist of the method: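 Ratio of IC50 values from modified Ellman spectrophotometric assays with electric eel AChE and equine serum BChE. Each used enzyme at 0.2 U/mL final, acetylthiocholine or butyrylthiocholine at 40 μM, and DTNB at 100 μM. Inhibitors were dissolved in DMSO, diluted in water, and tested at five concentrations in triplicate. IC50 came from regression of v0/vi against inhibitor concentration.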

Series [13] relates to SH-SY5Y. The series can be described thus: Inhibition of MPP+ induced superoxide radical production in human SH-SY5Y cells at 10 uM incubated for 24 hrs by microplate reader assay (reference value: 100%). In kind it is functional. Put shortly:
(§8)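 Neuron-like SH-SY5Y co-treated with 5 mM MPP+ and compound for 24 h; centrifuged at 500 × g, medium replaced with 10 μM dihydroethidium in PBS for 30 min, fluorescence 500/580 nm; MPP+ signal set to 100 %; triplicates on at least four independent days.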

Series [14] relates to SH-SY5Y. Briefly: Neuroprotective activity against ATRA-differentiated and MPP+ induced cell death in human SH-SY5Y cells assessed as cell death at 10 uM incubated for 24 hrs by propidium iodide staining based fluorescence assay (reference value: 100%). The series is classed as functional. The gist of the method: (§9)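 ATRA-differentiated SH-SY5Y co-treated with compound and 5 mM MPP+ for 24 h; cell death by propidium iodide fluorescence, MPP+-treated signal set to 100 %.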

Series [15] relates to SH-SY5Y. Briefly: Neuroprotective activity against MPP+ induced cell death in human SH-SY5Y cells assessed as cell death at 10 uM by YOPRO-1 staining based assay. The series is classed as functional. The gist of the method: as §6
Series [16] concerns SH-SY5Y. The series can be described thus: Neuroprotective activity against ATRA-differentiated and 3-NPA induced cell death in human SH-SY5Y cells assessed as cell death at 0.1 uM incubated for 48 hrs by propidium iodide staining based fluorescence assay (reference value: 100%). The series is classed as functional. Put shortly:
(§10)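 ATRA-differentiated SH-SY5Y co-treated with compound and 20 mM 3-nitropropionic acid for 48 h; cell death by propidium iodide fluorescence, 3-NPA-treated signal set to 100 %.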

Series [17] has as its system SH-SY5Y. Briefly: Inhibition of MPP+ induced Akt phosphorylation at Ser473 residues in human SH-SY5Y cells at 1 to 10 uM incubated for 24 hrs by Western blotting analysis. Particulars: dose 1-10 µM. The series is classed as cell-based. The gist of the method:
as §2

Series [18] relates to SH-SY5Y. Briefly: Neuroprotective activity against MPP+ induced cell death in human SH-SY5Y cells assessed as cell death at 1 uM incubated for 24 hrs by Cas-3, 7 staining based assay. In kind it is functional. The gist of the method: as §5
The target in another series is Acetylcholinesterase (Electrophorus electricus, UniProt O42275). Briefly: Inhibition of electric eel AChE using acetylthiocholine as substrate by Ellman's method.
In series [19] the target is Cannabinoid receptor 2 (Homo sapiens) (UniProt P34972). Briefly: Activation of CB2 (unknown origin) expressed in CHO cells at 1 to 10 uM. The series is classed as cell-based. The note with it: dose 1-10 µM. The gist of the method:
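cAMP quantified in CB2-transfected CHO cells after treatment; compound tested at 1 and 10 μM to detect direct receptor activation (commercial LeadHunter service).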

Series [20] has as its system SH-SY5Y. The series can be described thus: Neuroprotective activity against MPP+ induced cell death in human SH-SY5Y cells at 1 to 10 uM in presence of SR144528. Particulars: dose 1-10 µM. In kind it is functional, cell-based. Put shortly: as §7
The subject of series [21] is SH-SY5Y. The series can be described thus: Neuroprotective activity against ATRA-differentiated and MPP+ induced cell death in human SH-SY5Y cells assessed as cell death at 0.1 uM incubated for 24 hrs by propidium iodide staining based fluorescence assay (reference value: 100%). In kind it is functional. Put shortly: as §9
The subject of series [22] is SH-SY5Y. Briefly: Neuroprotective activity against ATRA-differentiated and MPP+ induced cell death in human SH-SY5Y cells assessed as cell death at 1 uM incubated for 24 hrs by propidium iodide staining based fluorescence assay (reference value: 100%). In kind it is functional. The gist of the method:
as §9

Series [23] relates to SH-SY5Y. The series can be described thus: Neuroprotective activity against ATRA-differentiated and 3-NPA induced cell death in human SH-SY5Y cells assessed as cell death at 1 uM incubated for 48 hrs by propidium iodide staining based fluorescence assay (reference value: 100%). The series is classed as functional. The gist of the method: as §10
For series [24], the system named is SH-SY5Y. Briefly: Neuroprotective activity against ATRA-differentiated and 3-NPA induced cell death in human SH-SY5Y cells assessed as cell death at 10 uM incubated for 48 hrs by propidium iodide staining based fluorescence assay (reference value: 100%). In kind it is functional. Put shortly:
as §10

Series [25] relates to SH-SY5Y. Briefly: Inhibition of MPP+ induced mitochondrial depolarization in human SH-SY5Y cells at 1 uM incubated for 2 hrs by JC10 staining based confocal laser scanning microscopy. The series is classed as functional. The gist of the method: as §3
The test system of series [26] is SH-SY5Y. Briefly: Inhibition of MPP+ induced superoxide radical production in human SH-SY5Y cells at 1 uM incubated for 24 hrs by microplate reader assay (reference value: 100%). The series is classed as functional. Put shortly: as §8
Series [27] relates to SH-SY5Y. Briefly: Inhibition of MPP+ induced mitochondrial superoxide radical production in human SH-SY5Y cells at 1 uM incubated for 24 hrs by MitoSOX staining based microplate reader assay (reference value: 100%). The series is classed as functional. The gist of the method:
as §4

Here are results for two compounds from ChEMBL document CHEMBL5608194, “Novel neuroprotective 5,6-dihydropyrido[2',1':2,3]imidazo[4,5-c]quinoline derivatives acting through cholinesterase inhibition and CB2 signaling modulation” (Eur J Med Chem, 2024).

The structures appear in SMILES notation. The source made the active and inactive calls. The rule behind the calls is not given here.

Chain of Acetylcholinesterase (O42275 whole entry): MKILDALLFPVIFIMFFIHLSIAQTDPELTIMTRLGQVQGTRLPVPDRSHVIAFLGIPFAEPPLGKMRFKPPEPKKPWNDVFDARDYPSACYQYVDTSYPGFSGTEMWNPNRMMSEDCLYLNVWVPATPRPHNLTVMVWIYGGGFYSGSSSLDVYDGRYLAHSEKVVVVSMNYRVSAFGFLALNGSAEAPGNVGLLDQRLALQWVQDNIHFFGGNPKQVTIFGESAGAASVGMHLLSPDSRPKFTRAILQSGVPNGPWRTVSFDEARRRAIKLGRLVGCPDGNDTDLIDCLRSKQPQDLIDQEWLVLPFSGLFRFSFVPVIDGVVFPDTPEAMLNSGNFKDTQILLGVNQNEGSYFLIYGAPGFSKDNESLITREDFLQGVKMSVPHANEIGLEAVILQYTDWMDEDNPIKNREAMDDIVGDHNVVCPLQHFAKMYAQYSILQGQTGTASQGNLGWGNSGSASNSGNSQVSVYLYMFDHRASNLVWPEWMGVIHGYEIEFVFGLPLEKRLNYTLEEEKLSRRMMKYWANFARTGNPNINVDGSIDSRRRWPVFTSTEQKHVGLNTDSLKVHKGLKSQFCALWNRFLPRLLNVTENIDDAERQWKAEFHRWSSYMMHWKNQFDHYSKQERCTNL
Chain of Cholinesterase (P81908 whole entry): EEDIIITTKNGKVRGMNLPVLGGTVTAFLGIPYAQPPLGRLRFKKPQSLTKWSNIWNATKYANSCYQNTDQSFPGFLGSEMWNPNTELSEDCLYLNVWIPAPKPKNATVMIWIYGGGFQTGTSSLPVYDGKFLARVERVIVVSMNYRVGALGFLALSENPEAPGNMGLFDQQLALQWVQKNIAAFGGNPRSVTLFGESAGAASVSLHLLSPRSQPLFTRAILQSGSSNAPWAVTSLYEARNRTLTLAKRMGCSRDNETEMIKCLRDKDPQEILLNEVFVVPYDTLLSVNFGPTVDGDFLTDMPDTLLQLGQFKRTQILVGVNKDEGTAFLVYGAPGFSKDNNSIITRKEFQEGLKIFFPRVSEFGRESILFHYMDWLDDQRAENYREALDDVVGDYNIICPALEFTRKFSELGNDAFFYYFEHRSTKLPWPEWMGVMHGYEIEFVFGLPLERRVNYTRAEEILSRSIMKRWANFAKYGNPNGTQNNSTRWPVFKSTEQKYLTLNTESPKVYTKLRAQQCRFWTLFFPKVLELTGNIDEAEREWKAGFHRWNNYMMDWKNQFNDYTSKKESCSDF
Chain of Mitogen-activated protein kinase; ERK1/ERK2 (Homo sapiens) (P27361 whole entry, looked up): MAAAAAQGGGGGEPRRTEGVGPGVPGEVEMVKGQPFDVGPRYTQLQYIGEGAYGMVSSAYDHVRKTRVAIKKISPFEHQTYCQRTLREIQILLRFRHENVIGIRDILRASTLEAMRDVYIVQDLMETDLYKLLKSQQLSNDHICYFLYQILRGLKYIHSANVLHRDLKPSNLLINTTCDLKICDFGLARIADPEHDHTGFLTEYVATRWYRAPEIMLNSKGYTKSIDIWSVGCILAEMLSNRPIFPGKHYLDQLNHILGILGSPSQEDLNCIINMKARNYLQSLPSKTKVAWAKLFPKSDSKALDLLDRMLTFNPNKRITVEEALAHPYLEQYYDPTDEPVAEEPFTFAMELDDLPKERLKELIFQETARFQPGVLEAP
Chain of Mitogen-activated protein kinase; ERK1/ERK2 (Homo sapiens) (P28482 whole entry, looked up): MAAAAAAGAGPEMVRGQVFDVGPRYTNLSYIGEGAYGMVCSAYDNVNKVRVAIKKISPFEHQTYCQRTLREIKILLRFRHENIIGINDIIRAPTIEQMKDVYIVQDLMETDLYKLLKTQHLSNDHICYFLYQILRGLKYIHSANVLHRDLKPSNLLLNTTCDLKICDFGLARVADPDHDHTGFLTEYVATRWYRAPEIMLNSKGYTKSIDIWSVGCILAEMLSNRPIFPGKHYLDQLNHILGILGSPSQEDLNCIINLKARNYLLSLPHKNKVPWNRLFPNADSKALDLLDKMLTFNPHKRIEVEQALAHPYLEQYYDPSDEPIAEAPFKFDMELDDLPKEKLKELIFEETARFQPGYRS
Chain of Cannabinoid receptor 2 (Homo sapiens) (P34972 whole entry): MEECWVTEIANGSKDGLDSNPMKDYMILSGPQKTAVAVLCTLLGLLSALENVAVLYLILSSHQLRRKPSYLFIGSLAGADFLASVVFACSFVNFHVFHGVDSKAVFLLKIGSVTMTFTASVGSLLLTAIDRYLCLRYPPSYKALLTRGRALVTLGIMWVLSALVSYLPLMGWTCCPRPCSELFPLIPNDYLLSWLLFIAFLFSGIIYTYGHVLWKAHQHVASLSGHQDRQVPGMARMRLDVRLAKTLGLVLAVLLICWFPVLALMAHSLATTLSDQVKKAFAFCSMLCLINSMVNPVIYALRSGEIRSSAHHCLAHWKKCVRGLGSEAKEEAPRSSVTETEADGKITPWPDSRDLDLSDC

One may read the IC50 as the concentration needed to halve the response being measured. In general, inhibition refers to how much of the control response was suppressed. As for `CC1(C)Nc2ccccc2-c2nc3ccccn3c21`, the results for the IC50 on Cholinesterase and on Acetylcholinesterase were 28.5 µM and 47.9 µM, respectively. The outcome in the series on SH-SY5Y [1] and with SH-SY5Y [2] was Active. The inhibition entry (in series [3]; in the series on SH-SY5Y [6]; with SH-SY5Y [17]) was “Active” in each case. The Activity with SH-SY5Y [4] stood at 50.2%; with SH-SY5Y [8], 48.8%; with SH-SY5Y [9], 14.6%; with SH-SY5Y [10], 58.8%; with SH-SY5Y [14] it was 26.2%; with SH-SY5Y [15], 37.9%. The Activity in the series on SH-SY5Y [16] is reported as 98.7%; in the series with SH-SY5Y [18], 64.2%; in the series with SH-SY5Y [21], 96.7%; in the series with SH-SY5Y [22], 39.7%; with SH-SY5Y [23], 83.1%; with SH-SY5Y [24], 57.8%. In addition, the inhibition at 10 µM in the series on SH-SY5Y [5] was 66.8%; in the series on SH-SY5Y [7], 41.3%; in the series with SH-SY5Y [13], 44.4%. Also, the outcome (in the series with SH-SY5Y [11]; in [19]; in the series on SH-SY5Y [20]) was inactive. Further, the Ratio IC50 in [12] amounted to 1.68.
In the case of `c1ccc2c(c1)NC1(CCCCC1)c1c-2nc2ccccn12`, the IC50 came to 19.8 µM at Cholinesterase and 34 µM on Acetylcholinesterase. Further, the inhibition at 1 µM was 70.6% in the series with SH-SY5Y [25], 59.9% in the series on SH-SY5Y [26] and 61.7% in the series with SH-SY5Y [27]. The Activity in the series with SH-SY5Y [2] is 65.1%; in the series with SH-SY5Y [9], 12.2%; with SH-SY5Y [10] it was 58.7%; in the series on SH-SY5Y [14] it was 52.7%; in the series with SH-SY5Y [16], 78.5%; in the series with SH-SY5Y [18], 59.1%. Besides, the Activity in the series on SH-SY5Y [21] stood at 57%; in the series on SH-SY5Y [22], 37.3%; in the series on SH-SY5Y [23], 64%; in the series on SH-SY5Y [24], 65.8%. Further, the Ratio IC50 in [12] came to 1.72.
